From ChEMBL document CHEMBL4266062, “Discovery of JND3229 as a New EGFRC797S Mutant Inhibitor with In Vivo Monodrug Efficacy” (ACS Med Chem Lett, 2018) come the findings set out here.

What is called IC50 is the concentration needed to halve the response being measured.

Active and inactive are the calls of the source. The calls are words filed in the database; no cut-off is given here.

The test system of data set [1] is BaF3. In words: Antiproliferative activity against mouse BAF3 cells harboring EGFR L858R/T790M/C797S mutant after 72 hrs by resazurin dye based assay. It counts as functional, cell-based. As to conditions: BaF3, 72 h.
For data set [2], the system named is BaF3. In words: Antiproliferative activity against mouse BAF3 cells harboring EGFR 19D/T790M/C797S mutant after 72 hrs by resazurin dye based assay. As to conditions: BaF3, 72 h. It counts as functional, cell-based. (Alamar Blue is a resazurin reagent that responds to reducing activity.)
The subject of data set [3] is NCI-H1975. In words: Antiproliferative activity against human NCI-H1975 cells harboring EGFR L858R/T790M mutant after 72 hrs by resazurin dye based assay. It counts as functional, cell-based. As to conditions: NCI-H1975, 72 h.
In data set [4] the target is Epidermal growth factor receptor (Homo sapiens, UniProt P00533, L858R/T790M). In words: Inhibition of recombinant human EGFR T790M/L858R double mutant using poly (Glu,Tyr) 4:1 as substrate after 1 hr by ELISA. For orientation: An ELISA detects its analyte on a solid surface through an enzyme-linked reagent.
In data set [5] the target is Epidermal growth factor receptor (Homo sapiens, UniProt P00533, C797S/L858R/T790M). In words: Inhibition of recombinant human C-terminal His-tagged/N-terminal GST-tagged EGFR (668 to 1210 residues) T790M/L858R/C797S mutant using poly (Glu,Tyr) 4:1 as substrate after 1 hr by ELISA.
Data set [6] has as its system BaF3. In words: Antitumor activity against mouse BAF3 cells harboring EGFR 19D/T790M/C797S mutant implanted in Balb/c mouse assessed as tumor growth inhibition at 10 mg/kg, ip administered twice daily for 10 days relative to control. It counts as functional. The following applies: 240 h, read-out: TGI. A digest of the protocol:
(§1)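 BALB/c mice with established BaF3-EGFR19D/T790M/C797S xenografts (n = 6); 10 mg/kg in 0.5% HPMC ip twice daily for 10 days versus vehicle. Relative tumor volume and body weight recorded every 2–3 days. TGI taken on the final treatment day versus control; Student's t test.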

Data set [7] has as its system Mus musculus. In words: Toxicity in Balb/c mouse implanted with mouse BAF3-EGFR 19D/T790M/C797S mutant cells assessed as change in body weight at 10 mg/kg, ip administered twice daily for 10 days measured every 2 to 3 days during compound dosing. It counts as organism-based. The following applies: in vivo. A digest of the protocol: as §1
Data set [8] concerns Mus musculus. In words: In vivo inhibition of EGFR phosphorylation in tumor of Balb/c mouse implanted with mouse BAF3-EGFR 19D/T790M/C797S mutant cells at 10 mg/kg, ip administered twice daily for 10 days by H and E staining based IHC analysis. It counts as functional, organism-based. An outline of the steps: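 Xenograft tumor sections taken from the 10 mg/kg ip twice-daily treated mice and controls. Sections stained with H&E and anti-p-EGFR antibody. p-EGFR labeling quantified as relative integrated optical density; Student's t test versus control.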

Data set [9] relates to Epidermal growth factor receptor (Homo sapiens), P00533 [UNDEFINED MUTATION]. In words: Inhibition of EGFR 19D/T790M/C797S mutant (unknown origin) expressed in mouse BAF3 cells assessed as reduction in EGF-induced receptor phosphorylation preincubated for 2 hrs followed by EGF stimulation for 15 mins by Western blot analysis. Type of data set: cell-based. A digest of the protocol: (§2)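 BaF3 cells stably transfected with the mutant EGFR were treated for 2 h across a range of compound concentrations, then stimulated with EGF for 15 min. Cell lysates were collected, and EGFR phosphorylation was read out by Western blot.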
(In general: In western blotting, separated proteins are transferred to a membrane and probed.)

Data set [10] has as its system A-431. In words: Antiproliferative activity against human A431 cells harboring wild type EGFR after 72 hrs by resazurin dye based assay. As to conditions: A-431, 72 h. Type of data set: functional, cell-based.
The test system of data set [11] is Epidermal growth factor receptor (Homo sapiens), P00533 [L858R,T790M,C797S]. In words: Inhibition of EGFR T790M/L858R/C797S mutant (unknown origin) expressed in mouse BAF3 cells assessed as reduction in EGF-induced receptor phosphorylation preincubated for 2 hrs followed by EGF stimulation for 15 mins by Western blot analysis. It counts as cell-based. A digest of the protocol: as §2

Data set [12] relates to BaF3. In words: Antitumor activity against mouse BAF3 cells harboring EGFR 19D/T790M/C797S mutant implanted in Balb/c mouse assessed as tumor growth inhibition at 60 mg/kg, po administered once daily via gavage for 10 days co-treated with cetuximab once every other day relative to control. It counts as functional. The following applies: 240 h, read-out: TGI. An outline of the steps:
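Same BaF3-EGFR19D/T790M/C797S xenograft in BALB/c mice (n = 6). Positive-control regimen: 60 mg/kg in 10% NMP/90% PEG300 by oral gavage once daily, plus cetuximab 1 mg/kg in 0.9% NaCl/water ip every other day. Relative tumor volume measured every 2–3 days. TGI taken on the final treatment day versus control; Student's t test.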

Epidermal growth factor receptor (Homo sapiens, UniProt P00533, L858R/T790M), sequence (P00533 25-1210 T790M/L858R limits assumed): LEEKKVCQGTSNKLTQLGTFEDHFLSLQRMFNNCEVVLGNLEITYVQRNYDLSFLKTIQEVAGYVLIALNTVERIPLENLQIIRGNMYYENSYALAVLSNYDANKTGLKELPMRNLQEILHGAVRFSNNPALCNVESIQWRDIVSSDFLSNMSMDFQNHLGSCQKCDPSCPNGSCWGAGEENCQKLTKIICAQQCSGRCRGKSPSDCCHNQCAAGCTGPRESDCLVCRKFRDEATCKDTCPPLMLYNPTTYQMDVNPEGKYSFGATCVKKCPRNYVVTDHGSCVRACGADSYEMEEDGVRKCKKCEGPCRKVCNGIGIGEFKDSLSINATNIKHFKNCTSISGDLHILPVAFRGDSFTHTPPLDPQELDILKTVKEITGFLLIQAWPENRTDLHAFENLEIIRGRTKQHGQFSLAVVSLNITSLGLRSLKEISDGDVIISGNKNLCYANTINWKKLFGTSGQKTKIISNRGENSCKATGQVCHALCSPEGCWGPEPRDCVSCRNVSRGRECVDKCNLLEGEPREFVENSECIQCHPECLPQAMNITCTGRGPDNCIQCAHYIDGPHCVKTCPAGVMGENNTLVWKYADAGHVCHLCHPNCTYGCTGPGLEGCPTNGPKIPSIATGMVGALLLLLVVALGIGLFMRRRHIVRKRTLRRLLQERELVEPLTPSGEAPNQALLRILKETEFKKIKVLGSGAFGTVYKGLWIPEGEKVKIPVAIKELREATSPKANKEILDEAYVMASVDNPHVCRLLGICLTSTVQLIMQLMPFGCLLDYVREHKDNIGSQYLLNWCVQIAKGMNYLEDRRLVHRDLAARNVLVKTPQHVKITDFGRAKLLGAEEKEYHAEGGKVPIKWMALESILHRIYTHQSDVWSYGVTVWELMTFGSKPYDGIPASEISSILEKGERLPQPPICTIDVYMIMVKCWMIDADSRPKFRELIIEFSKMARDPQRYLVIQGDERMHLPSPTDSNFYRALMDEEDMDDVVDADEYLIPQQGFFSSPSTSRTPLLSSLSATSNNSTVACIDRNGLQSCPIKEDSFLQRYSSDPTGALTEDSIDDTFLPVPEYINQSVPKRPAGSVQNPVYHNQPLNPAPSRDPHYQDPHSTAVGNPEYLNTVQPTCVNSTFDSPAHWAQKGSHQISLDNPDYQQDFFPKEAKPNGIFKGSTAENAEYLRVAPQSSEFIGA
Epidermal growth factor receptor (Homo sapiens), P00533 [L858R,T790M,C797S], sequence (P00533 whole entry T790M/C797S/L858R): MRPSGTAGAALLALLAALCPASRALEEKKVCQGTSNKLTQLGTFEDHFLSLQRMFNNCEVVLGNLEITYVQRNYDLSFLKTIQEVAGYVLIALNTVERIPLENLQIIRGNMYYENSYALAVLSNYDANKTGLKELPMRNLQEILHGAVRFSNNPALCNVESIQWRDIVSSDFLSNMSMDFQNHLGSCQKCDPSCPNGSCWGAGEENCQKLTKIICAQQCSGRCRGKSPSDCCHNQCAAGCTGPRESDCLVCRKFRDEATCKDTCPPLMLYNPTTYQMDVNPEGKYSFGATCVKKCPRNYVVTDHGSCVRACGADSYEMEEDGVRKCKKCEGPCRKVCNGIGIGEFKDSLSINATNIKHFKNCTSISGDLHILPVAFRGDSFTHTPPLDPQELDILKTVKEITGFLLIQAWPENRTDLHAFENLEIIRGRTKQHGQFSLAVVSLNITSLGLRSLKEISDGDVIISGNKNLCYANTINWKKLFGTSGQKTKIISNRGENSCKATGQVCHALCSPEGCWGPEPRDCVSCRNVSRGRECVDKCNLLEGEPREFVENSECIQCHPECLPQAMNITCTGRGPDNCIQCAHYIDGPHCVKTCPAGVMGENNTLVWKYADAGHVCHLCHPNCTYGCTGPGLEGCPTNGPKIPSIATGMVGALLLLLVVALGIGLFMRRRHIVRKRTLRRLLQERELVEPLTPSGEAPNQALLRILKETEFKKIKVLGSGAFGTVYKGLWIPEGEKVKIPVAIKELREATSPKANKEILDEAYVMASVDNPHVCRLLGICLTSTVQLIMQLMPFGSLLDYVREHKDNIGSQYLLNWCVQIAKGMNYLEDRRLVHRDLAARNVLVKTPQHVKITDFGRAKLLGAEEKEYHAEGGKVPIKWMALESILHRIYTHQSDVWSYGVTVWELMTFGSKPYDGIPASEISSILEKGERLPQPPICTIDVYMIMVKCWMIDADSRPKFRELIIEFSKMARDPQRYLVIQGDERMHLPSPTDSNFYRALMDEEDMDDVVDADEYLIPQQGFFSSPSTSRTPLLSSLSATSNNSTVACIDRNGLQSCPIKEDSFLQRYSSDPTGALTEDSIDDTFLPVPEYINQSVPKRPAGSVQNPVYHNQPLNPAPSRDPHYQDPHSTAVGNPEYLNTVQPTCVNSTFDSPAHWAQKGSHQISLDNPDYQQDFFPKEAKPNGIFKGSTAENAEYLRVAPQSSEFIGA
Epidermal growth factor receptor (Homo sapiens, UniProt P00533, C797S/L858R/T790M), sequence (P00533 25-1210 T790M/C797S/L858R limits assumed): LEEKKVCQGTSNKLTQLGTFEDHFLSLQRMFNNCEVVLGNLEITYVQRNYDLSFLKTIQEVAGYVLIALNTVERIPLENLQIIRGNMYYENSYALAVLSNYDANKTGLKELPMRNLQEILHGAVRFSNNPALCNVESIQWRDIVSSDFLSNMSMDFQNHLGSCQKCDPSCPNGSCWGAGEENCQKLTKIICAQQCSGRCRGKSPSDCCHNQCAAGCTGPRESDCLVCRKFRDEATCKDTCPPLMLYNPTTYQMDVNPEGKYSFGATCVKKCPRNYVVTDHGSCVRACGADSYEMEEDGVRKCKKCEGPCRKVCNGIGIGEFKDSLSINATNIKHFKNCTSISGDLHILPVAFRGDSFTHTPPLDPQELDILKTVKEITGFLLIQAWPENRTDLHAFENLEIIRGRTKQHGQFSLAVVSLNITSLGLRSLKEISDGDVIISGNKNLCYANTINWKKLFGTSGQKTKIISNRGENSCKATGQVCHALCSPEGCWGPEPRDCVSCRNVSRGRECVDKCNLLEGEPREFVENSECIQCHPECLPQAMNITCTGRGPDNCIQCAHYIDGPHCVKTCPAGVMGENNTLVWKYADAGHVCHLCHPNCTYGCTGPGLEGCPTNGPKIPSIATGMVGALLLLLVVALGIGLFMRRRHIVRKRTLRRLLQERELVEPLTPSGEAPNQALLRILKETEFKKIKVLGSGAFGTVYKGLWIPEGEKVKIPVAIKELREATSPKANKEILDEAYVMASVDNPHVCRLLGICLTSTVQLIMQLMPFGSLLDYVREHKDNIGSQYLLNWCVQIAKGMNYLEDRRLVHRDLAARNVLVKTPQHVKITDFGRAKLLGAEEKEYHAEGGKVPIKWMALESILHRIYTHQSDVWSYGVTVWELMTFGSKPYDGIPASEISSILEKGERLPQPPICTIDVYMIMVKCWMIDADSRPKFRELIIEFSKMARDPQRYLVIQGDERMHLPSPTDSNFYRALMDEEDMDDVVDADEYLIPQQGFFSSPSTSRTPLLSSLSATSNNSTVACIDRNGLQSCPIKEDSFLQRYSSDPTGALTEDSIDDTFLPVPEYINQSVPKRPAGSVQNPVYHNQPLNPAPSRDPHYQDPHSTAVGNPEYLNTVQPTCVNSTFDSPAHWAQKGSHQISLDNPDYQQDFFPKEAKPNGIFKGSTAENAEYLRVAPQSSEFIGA
Epidermal growth factor receptor (Homo sapiens), P00533 [UNDEFINED MUTATION], sequence (P00533 whole entry, looked up, stated change not applied): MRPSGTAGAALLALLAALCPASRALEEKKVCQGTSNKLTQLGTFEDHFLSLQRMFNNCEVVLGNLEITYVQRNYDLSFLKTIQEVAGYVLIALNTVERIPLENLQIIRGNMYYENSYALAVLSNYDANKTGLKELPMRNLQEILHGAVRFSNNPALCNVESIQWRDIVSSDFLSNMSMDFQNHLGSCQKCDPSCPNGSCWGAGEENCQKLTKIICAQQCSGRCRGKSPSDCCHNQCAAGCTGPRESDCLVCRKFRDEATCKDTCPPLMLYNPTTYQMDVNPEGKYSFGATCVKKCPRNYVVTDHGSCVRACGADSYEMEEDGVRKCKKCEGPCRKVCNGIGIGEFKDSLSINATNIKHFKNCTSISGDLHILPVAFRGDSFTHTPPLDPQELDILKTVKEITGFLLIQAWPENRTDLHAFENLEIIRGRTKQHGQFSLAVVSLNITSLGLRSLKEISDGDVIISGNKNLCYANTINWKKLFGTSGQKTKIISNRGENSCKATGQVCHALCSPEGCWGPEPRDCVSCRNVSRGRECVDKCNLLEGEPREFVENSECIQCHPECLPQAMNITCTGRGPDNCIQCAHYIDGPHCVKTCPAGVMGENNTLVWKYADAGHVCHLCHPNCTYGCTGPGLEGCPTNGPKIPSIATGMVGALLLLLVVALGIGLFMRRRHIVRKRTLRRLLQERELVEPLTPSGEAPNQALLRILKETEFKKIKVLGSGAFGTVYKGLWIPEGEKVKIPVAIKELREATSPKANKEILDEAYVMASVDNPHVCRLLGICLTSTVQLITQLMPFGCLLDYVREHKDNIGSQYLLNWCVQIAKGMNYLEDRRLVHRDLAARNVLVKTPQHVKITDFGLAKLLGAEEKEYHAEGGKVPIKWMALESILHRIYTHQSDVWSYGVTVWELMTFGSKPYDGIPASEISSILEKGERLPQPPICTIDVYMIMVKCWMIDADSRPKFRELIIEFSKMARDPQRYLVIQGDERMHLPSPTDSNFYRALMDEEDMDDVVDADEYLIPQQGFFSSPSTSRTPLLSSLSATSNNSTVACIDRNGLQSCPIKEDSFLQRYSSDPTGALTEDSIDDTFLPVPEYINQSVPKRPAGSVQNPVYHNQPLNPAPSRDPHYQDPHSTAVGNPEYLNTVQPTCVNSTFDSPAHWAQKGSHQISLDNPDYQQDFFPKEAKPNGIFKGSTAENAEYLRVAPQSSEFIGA

With `COc1cc(N2CCC(N3CCN(C)CC3)CC2)ccc1Nc1ncc(Cl)c(Nc2ccccc2P(C)(C)=O)n1` [BRIGATINIB], the IC50 came to 0.42 µM in data set [1], 0.26 µM in data set [2] and 1.09 µM in [3].

Turning to `N#Cc1ccc(O)c(-c2nc(NCc3cnccn3)c3ccccc3n2)c1`, the results for the 50% inhibitory concentration (IC50) in [4] and in data set [5] were 0.367 µM and 0.0852 µM, respectively.

On to `CCC(=O)N[C@H]1CC[C@H](N2C(=O)N(c3ccccc3Cl)Cc3cnc(Nc4ccc(N5CCN(C)CC5)c(C)c4)nc32)CC1`, for which the IC50 in data set [1] stood at 0.51 µM; in data set [2], 0.32 µM; in [3] it was 0.31 µM; in data set [10] it was 0.27 µM. Also, the inhibition in vivo at 10 mg/kg in data set [6] amounted to 42.2%. In addition, the Activity result in data set [7] is “Non-Toxic”. Further, the inhibition entry in data set [8] is “Active”. The inhibition entry in [9] and in [11] was “Dose-dependent effect” throughout.

Consider `C=CC(=O)Nc1cc(Nc2nccc(-c3cn(C)c4ccccc34)n2)c(OC)cc1N(C)CCN(C)C` [OSIMERTINIB], for which the IC50 was found to be 5.15 µM in data set [1], 4.61 µM in data set [2], […] in data set [3] and […] in data set [10].

Take `O=C(Nc1nccs1)C(c1cc(F)ccc1O)N1Cc2ccccc2C1=O` (centres undefined): the inhibition in vivo at 60 mg/kg in data set [12] was 22.3%.
